High-throughput results deposited in PubChem by several laboratories.
PKD1 kinase inh: inhibitors of human PKD1 kinase, biochemical, fluorescence polarization. AID 797, 2007. 200,000 compounds, 0.056% hits. PKD1 kinase fluorescence polarization assay. inhibition, % (no concentration beside the values). Serine/threonine-protein kinase D1 (Homo sapiens), Q15139
Avidin fluor: green autofluorescence of compounds with avidin beads – biophysical, 488/530 nm, flow cytometry, artefact control, profiling panel; 220,000 compounds, 0.38% hits; AID 1775, 2009; fluorescence (KMESF) at 10 µM; compound fluorescence 488/530 nm; stronger effect = higher value; in the data active = fluorescence above about 47
ABCG2 inh: ABCG2 efflux pump inhibitors, primary screen, multiplex with ABCB1, IgMXP3 cells, flow cytometry; JC-1 efflux; AID 1325, 2008; 190,000 compounds, 0.1% hits; Broad substrate specificity ATP-binding cassette transporter ABCG2 (Homo sapiens), Q9UNQ0; inhibition, % at 6.6 µM;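 active = inhibition above 80%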
Target sequence (Q9UNQ0 whole entry, looked up): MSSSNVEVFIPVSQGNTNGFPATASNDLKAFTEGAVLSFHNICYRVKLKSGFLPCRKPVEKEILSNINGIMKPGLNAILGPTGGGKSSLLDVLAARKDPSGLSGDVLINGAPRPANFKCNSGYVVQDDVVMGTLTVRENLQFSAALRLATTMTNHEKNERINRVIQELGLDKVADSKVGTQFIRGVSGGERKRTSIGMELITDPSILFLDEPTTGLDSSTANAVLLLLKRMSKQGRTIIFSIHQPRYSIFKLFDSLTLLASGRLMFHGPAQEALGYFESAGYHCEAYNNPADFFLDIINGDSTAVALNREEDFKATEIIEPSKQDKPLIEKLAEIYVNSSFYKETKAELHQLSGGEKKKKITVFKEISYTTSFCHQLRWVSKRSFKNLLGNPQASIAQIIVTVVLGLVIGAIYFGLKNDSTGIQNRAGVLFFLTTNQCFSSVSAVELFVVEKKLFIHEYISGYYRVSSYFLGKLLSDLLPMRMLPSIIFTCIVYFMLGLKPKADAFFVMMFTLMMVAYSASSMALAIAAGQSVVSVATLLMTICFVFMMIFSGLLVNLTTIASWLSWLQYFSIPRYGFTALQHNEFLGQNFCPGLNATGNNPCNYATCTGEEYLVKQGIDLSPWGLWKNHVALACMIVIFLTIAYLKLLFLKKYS
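Assay system – ABCG2 IgMXP3 and barcoded ABCB1 CCRF-Adr cell mix · Input – 3 million cells/mL in well · Reagent – JC-1 fluorescent substrate · Compound – single test compound dose, 6.6 µM final · Timing – 10 min exposure at 25 °C with rotation, no wash · Detection – flow cytometry of retained JC-1 fluorescence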
L major viab: Leishmania major promastigote growth inhibition, primary screen | Leishmania major promastigotes, resazurin fluorescence viability | inhibition, % at 10 µM | 200,000 compounds, 9% hits | AID 1063, 2008;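 note: promastigotes grown with compound for 44 hours at 28 °C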
ABCB1 block: ABCB1 efflux pump inhibitors, primary screen, cell-based, multiplex, flow cytometry, ABCG2 counter-screen; CCRF-Adr cells, JC-1 efflux; 190,000 compounds, 0.067% hits; ATP-dependent translocase ABCB1 (Homo sapiens), P08183; inhibition, % at 6.6 µM; AID 1326, 2008; in the data active = inhibition above about 40%;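 note: higher value means more JC-1 retained so stronger ABCB1 efflux block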
GSH bead fluor: compound fluorescence on glutathione beads, profiling panel, artefact control, biophysical, 488/530 nm, flow cytometry; 190,000 compounds, 0.25% hits; fluorescence (KMESF) at 10 µM; GSH beads flow cytometry, compound fluorescence 488/530 nm; stronger effect = higher value; in the data active = fluorescence above about 89;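 note: glutathione beads carrying GST-tagged Bcl family fusion proteins plus one bare bead set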
ABCB1 confirm: ABCB1 efflux pump inhibitors, confirmation, cell-based, single point, ABCG2 counter-screen. shares compounds with ABCG2 inh. CCRF-Adr cells, JC-1 efflux, flow cytometry. inhibition, % at 6.6 µM. 270 compounds, 7% hits;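 active = inhibition of pump activity above 50%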
ABCG2 single pt: ABCG2 efflux pump inhibitors, confirmation, single point, IgMXP3 cells, ABCB1 counter-screen paired | 270 compounds, 6% hits | inhibition, % at 6.6 µM | shares compounds with ABCG2 inh | JC-1 efflux, flow cytometry;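 active = inhibition above 50%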
IgMXP3 fluor: compound autofluorescence in ABCG2-expressing IgMXP3 cells, confirmation, artefact control for ABC transporter inhibitor project, cell-based, 488/530 nm, flow cytometry. 270 compounds, 30% hits. shares compounds with ABCG2 inh. fluorescence at 6.6 µM. compound autofluorescence 488/530 nm; stronger effect = higher value;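 active = fluorescence in ABCG2-expressing cells above the plate's control-well mean plus 3 SD, cut at about 15 in these data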
CCRF-Adr fluor: compound autofluorescence in ABCB1-expressing CCRF-Adr cells, confirmation, artefact control for ABC transporter inhibitor project, cell-based, 488/530 nm, flow cytometry; 270 compounds, 30% hits; fluorescence at 6.6 µM; compound autofluorescence 488/530 nm; stronger effect = higher value; shares compounds with ABCG2 inh;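 active = fluorescence beyond the plate control mean plus 3 SD, with a fluorescence-to-maximum score over 2, cut at about 25 in these data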
Each line names hits and unclear results; the compound was inactive in the other large screens (follow-up assays come after a bar, where shown). The sample as a whole holds a higher share of hits than the screen did. Cut-off read from the data, not from the text of the source, unless noted: active = inhibition above about 50%; inactive = the rest.

CCOC(=O)Cn1cc(/C=N/N2C(=O)C3C4C=CC(C4)C3C2=O)c2ccccc21 (stereo not given)	none
CCc1cccc(CC)c1NC(=O)c1cc(CN2C(=O)c3ccccc3C2=O)ccc1OC	ABCG2 inh 96, L major viab 88, ABCB1 block 57 | ABCB1 confirm inactive | ABCG2 single pt inactive | IgMXP3 fluor inactive | CCRF-Adr fluor inactive
CC(C)C(NS(=O)(=O)c1ccccc1)C(=O)OCc1cc([N+](=O)[O-])cc2c1OCOC2 (stereo not given)	ABCG2 inh 89 | ABCB1 confirm inactive | ABCG2 single pt inactive | IgMXP3 fluor inactive | CCRF-Adr fluor inactive
Cc1c(/C=N/Nc2nc3ccccc3[nH]2)c2ccccc2n1C	none (no result: PKD1 kinase inh, ABCG2 inh, L major viab, ABCB1 block, GSH bead fluor)
COc1cc(C(=O)NC(CCSC)C(=O)OCc2cc([N+](=O)[O-])cc3c2OCOC3)cc(OC)c1OC (stereo not given)	ABCB1 block 58 | ABCB1 confirm inactive | ABCG2 single pt inactive | IgMXP3 fluor inactive | CCRF-Adr fluor inactive
CC(=O)Nc1ccc(C(=O)OCC(=O)c2cccc([N+](=O)[O-])c2)cc1	ABCG2 inh 82 | ABCB1 confirm inactive | ABCG2 single pt inactive | IgMXP3 fluor inactive | CCRF-Adr fluor inactive
CCCN1C(=O)/C(=C/C=C2\N(CC)c3ccccc3C2(C)C)SC1=S	ABCB1 block 70 | ABCB1 confirm inactive | ABCG2 single pt inactive | IgMXP3 fluor 96 | CCRF-Adr fluor 193
COc1ccc(/C=N/N2CCOCC2)cc1Cn1cc([N+](=O)[O-])cn1	none (no result: PKD1 kinase inh, ABCG2 inh, L major viab, ABCB1 block, GSH bead fluor)
Nc1nc(Nc2ccccc2)sc1C(=O)c1ccccc1	none (no result: PKD1 kinase inh, ABCG2 inh, L major viab, ABCB1 block, GSH bead fluor)
COc1ccc(/C=N/NC(=O)c2cccnc2)cc1CN1CCN(c2ccc(F)cc2)CC1	ABCB1 block 45 | ABCB1 confirm inactive | ABCG2 single pt inactive | IgMXP3 fluor inactive | CCRF-Adr fluor inactive
CCCCCCC(=O)N1C/C=C\C(c2ccc(OC)cc2)N(Cc2ccc(F)cc2)C(=O)[C@H]1Cc1ccccc1 (stereo not given in full)	none (no result: PKD1 kinase inh, ABCG2 inh, L major viab, ABCB1 block, GSH bead fluor)
Cc1ccccc1CN1CCc2c(OCC(=O)N3CCCc4ccccc43)cccc2C1=O	L major viab 96, ABCB1 block 47 | ABCB1 confirm inactive | ABCG2 single pt inactive | IgMXP3 fluor 22 | CCRF-Adr fluor inactive
C=CCN1C(=O)/C(=C\C=C2\N(C)c3ccccc3C2(C)C)SC1=S	ABCG2 inh 189, ABCB1 block 61 | ABCB1 confirm inactive | ABCG2 single pt inactive | IgMXP3 fluor 145 | CCRF-Adr fluor 186
Cc1cc(C)nc(-n2nc(C)c3c(C(F)(F)F)cc(=O)[nH]c32)n1	none | ABCB1 confirm inactive | ABCG2 single pt inactive | IgMXP3 fluor inactive | CCRF-Adr fluor inactive
CCCCN1C(=O)/C(=C/C=C2\Oc3ccccc3N2CC)SC1=S	ABCG2 inh 89 | ABCB1 confirm inactive | ABCG2 single pt inactive | IgMXP3 fluor 162 | CCRF-Adr fluor 423
Cc1ccc(N2C(=O)CC(Cc3cccc(C)c3)C2=O)cc1 (stereo not given)	none
CC(C)CCNC(=O)CCn1c(=S)oc2ccccc21	none
COc1ccccc1Nc1nc2nonc2nc1N1CCCCC1C (stereo not given)	ABCG2 inh 87, L major viab 91 | ABCB1 confirm inactive | ABCG2 single pt inactive | IgMXP3 fluor 30 | CCRF-Adr fluor inactive
COc1ccccc1NC(=O)/C(=C/c1cccc([N+](=O)[O-])c1)c1ccccc1	L major viab 89 | ABCB1 confirm inactive | ABCG2 single pt inactive | IgMXP3 fluor inactive | CCRF-Adr fluor inactive
COc1ccc(C(=O)Oc2cc3c4c(c2)C(C)=CC(C)(C)N4C(=O)C3=O)cc1OC	ABCG2 inh 91 | ABCB1 confirm inactive | ABCG2 single pt inactive | IgMXP3 fluor inactive | CCRF-Adr fluor inactive
CCN(CC)S(=O)(=O)c1ccc(N2CCOCC2)c(NC(=S)NC(=O)c2ccco2)c1	none (no result: PKD1 kinase inh, ABCG2 inh, L major viab, ABCB1 block, GSH bead fluor)
O=C(c1ccccc1)c1ccc(N2CCOCC2)c(NC(=O)c2ccco2)c1	ABCG2 inh 81, L major viab 64 | ABCB1 confirm inactive | ABCG2 single pt inactive | IgMXP3 fluor inactive | CCRF-Adr fluor 33
Cc1ccc(C(=O)CCNc2ccc(F)c(Cl)c2)o1	none
CCOc1cc(N2CCOCC2)c(OCC)cc1NC(=O)COC(=O)c1cc(C)cc(C)c1	ABCG2 inh 106 | ABCB1 confirm inactive | ABCG2 single pt inactive | IgMXP3 fluor inactive | CCRF-Adr fluor inactive
Cc1ccc(C(=O)Oc2ccccc2N2C(=O)C3C4CCC(C4)C3C2=O)cc1 (stereo not given)	none
O=C(NCC1CCCO1)C1C2C=CC3(CN(Cc4cccs4)C(=O)C13)O2 (stereo not given)	none
